GASC1 inh – inhibitors of human demethylase GASC-1 KDM4C | GST-KDM4C 2-372, H3K9me3 peptide, LANCE TR-FRET | inhibition, % at 12.5 µM | hit rate 0.15% among 96,000;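 active = mean replicate inhibition above about 25%, with at least 55% of replicates also reaching it, limit read from the data, passing the limit was not always enough; inconclusive = only one of those two conditions met; inactive = neither condition met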
Target sequence (Q9H3R0 2-372 limits assumed): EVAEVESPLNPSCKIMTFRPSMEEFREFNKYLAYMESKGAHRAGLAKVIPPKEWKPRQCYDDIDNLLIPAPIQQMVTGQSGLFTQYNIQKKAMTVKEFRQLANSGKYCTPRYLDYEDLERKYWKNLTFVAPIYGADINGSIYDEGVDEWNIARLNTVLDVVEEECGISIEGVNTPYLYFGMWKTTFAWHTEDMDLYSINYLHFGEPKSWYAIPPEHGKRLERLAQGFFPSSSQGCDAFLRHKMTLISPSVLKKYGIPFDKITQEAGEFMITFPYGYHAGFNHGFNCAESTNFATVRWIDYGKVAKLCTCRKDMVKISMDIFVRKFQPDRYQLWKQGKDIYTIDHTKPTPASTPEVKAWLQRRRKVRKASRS
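System: N-terminal GST-fused human GASC-1 (KDM4C) fragment, residues 2-372 / Amount: 10 nM GST-KDM4C in enzyme reaction / Also added: H3K9me3 peptide with Fe(II)/2OG / Times: 30 min demethylation and 1 h detection at room temperature / Signal: LANCE TR-FRET / Read-out basis: Fall in 671/618 emission ratio as inhibition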
IDH1 mut inh – IDH1 R132H (human) inhibition; O75874; IDH1 R132H reductase, diaphorase/resazurin fluorescence, 60 min; inhibition, % at 10 µM; hit rate 0.18% among 70,000; AID 624101; in the data active = inhibition above about 34%; inconclusive = no clear call, values can overlap the other calls; inactive = below about 11%
Target sequence (O75874 whole entry R132H): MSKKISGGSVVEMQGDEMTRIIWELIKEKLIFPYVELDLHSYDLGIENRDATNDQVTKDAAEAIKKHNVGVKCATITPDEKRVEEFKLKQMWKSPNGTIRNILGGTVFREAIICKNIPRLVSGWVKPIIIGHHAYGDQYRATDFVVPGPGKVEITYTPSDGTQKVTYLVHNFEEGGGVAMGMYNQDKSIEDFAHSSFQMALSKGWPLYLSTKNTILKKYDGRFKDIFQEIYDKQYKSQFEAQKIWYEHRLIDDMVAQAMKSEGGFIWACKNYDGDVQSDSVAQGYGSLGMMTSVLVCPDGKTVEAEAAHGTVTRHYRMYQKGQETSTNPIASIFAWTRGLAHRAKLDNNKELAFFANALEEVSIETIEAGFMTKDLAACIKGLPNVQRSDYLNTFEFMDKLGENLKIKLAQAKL
T cruzi growth-1 – inhibitors of T. cruzi proliferation | hit rate 5.9% among 77,000 | inhibition, % at 8.34 µM | T. cruzi beta-gal in NIH3T3, GalScreen luminescence, 90 h | AID 624255;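 active = mean inhibition above about 93%, with at least 55% of replicates each passing it, limit read from the data, passing the limit was not always enough; inconclusive = only one of those two conditions holds; inactive = neither condition holds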
T cruzi growth-2 – Trypanosoma cruzi proliferation inhibition; shares compounds with T cruzi growth-1; T. cruzi beta-gal in NIH3T3, GalScreen luminescence, 90 h; inhibition, % at 8.35 µM; hit rate 72% among 5,600;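 active = mean replicate inhibition above about 95% and at least 55% of replicates individually reaching it, limit read from the data; inconclusive = only one of the two criteria is met; inactive = neither criterion is met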
T cruzi growth-3 – inhibitors of T. cruzi proliferation. AID 651740. T. cruzi beta-gal in NIH3T3, GalScreen luminescence, 90 h. inhibition, % at 2.09 µM. shares compounds with T cruzi growth-1. hit rate 21% among 5,600;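 active = mean inhibition above about 95%, with at least 55% of replicates also reaching it, limit read from the data; inconclusive = meets just one of the two conditions; inactive = meets neither condition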
NIH3T3 tox – NIH/3T3 (mouse) viability loss | shares compounds with T cruzi growth-1 | NIH/3T3 viability, CellTiter-Glo ATP luminescence, 90 h | cytotoxicity (signal decrease), % at 8.35 µM | hit rate 14% among 5,600;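 active = mean signal decrease across replicates above about 35% based on untreated-well scatter, with enough replicates individually passing, limit read from the data; inconclusive = no rule stated though some were filed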
3T3 cytotox 2 – kills mouse NIH/3T3 fibroblasts; shares compounds with T cruzi growth-1; NIH/3T3 viability, CellTiter-Glo ATP luminescence, 90 h; inhibition, % at 24.9 µM; hit rate 56% among 5,600; AID 651744;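 active = mean loss of cell viability signal at or above a set limit, and enough replicates individually reaching it; inconclusive = meets only the mean limit or only the replicate share; inactive = meets neither condition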
Large screens that a line does not name were inactive (follow-up assays come after a bar, where shown). Many of the other results were omitted from the sample, so hits are more common in it than they were.

C[C@@H]1CCCCO[C@@H](CN(C)C(=O)Nc2ccc3c(c2)OCO3)[C@H](C)CN([C@H](C)CO)C(=O)c2cc(NC(=O)Nc3ccccc3)ccc2O1	none (no result: IDH1 mut inh)
COc1cccc(NC(=O)N[C@H]2C=C[C@@H](CC(=O)Nc3ccc(-c4ccccc4)cc3)O[C@H]2CO)c1	none
CCC(=O)Nc1ccc2c(c1)C(=O)N(C)[C@H]1CC[C@H](CC(=O)Nc3ccc(OC)cc3)O[C@@H]1CO2	none (no result: IDH1 mut inh)
C[C@@H]1CN([C@@H](C)CO)S(=O)(=O)c2ccc(C#CC3CC3)cc2O[C@H]1CN(C)S(C)(=O)=O	none (no result: T cruzi growth-1)
CC(C)NC(=O)N(C)C[C@H]1OCCCC[C@H](C)Oc2ccc(NC(=O)CCC(F)(F)F)cc2C(=O)N([C@H](C)CO)C[C@@H]1C	none
C[C@H](CO)N1C[C@H](C)[C@@H](CN(C)Cc2ccc(C(F)(F)F)cc2)OCCCC[C@H](C)Oc2ccc(NC(=O)Nc3cccc4ccccc34)cc2C1=O	T cruzi growth-1 inconclusive | T cruzi growth-2 99 | T cruzi growth-3 107 | NIH3T3 tox inactive | 3T3 cytotox 2 inactive
C[C@H]1CN([C@@H](C)CO)C(=O)c2cc(-c3ccc(C#N)cc3)cnc2O[C@H]1CN(C)C(=O)CN(C)C	none
C[C@H](CO)N1C[C@H](C)[C@H](CN(C)S(=O)(=O)c2cccs2)Oc2ncc(C#Cc3cccc(F)c3)cc2C1=O	T cruzi growth-1 97.7 (no result: IDH1 mut inh) | T cruzi growth-2 110.1 | T cruzi growth-3 inactive | NIH3T3 tox inactive | 3T3 cytotox 2 inactive
C[C@H]1CN([C@@H](C)CO)C(=O)c2cccc(NC(=O)c3nc4ccccc4s3)c2O[C@@H]1CN(C)Cc1ccc(C(=O)Nc2ccccc2N)cc1	T cruzi growth-1 105.8 | T cruzi growth-2 107.3 | T cruzi growth-3 inactive | NIH3T3 tox inactive | 3T3 cytotox 2 inconclusive
C[C@@H]1CN([C@H](C)CO)C(=O)c2cc(NS(=O)(=O)c3ccc(F)cc3)ccc2O[C@@H](C)CCCCO[C@H]1CN(C)C(=O)Nc1ccc(F)cc1	none (no result: IDH1 mut inh)
COc1ccc(S(=O)(=O)N(C(C)=O)c2ccc3oc4c(c3c2)CC(C)CC4)cc1[N+](=O)[O-] (stereo not given)	none (no result: GASC1 inh, T cruzi growth-1)
C[C@@H]1CN([C@H](C)CO)C(=O)Cc2cc(NS(=O)(=O)c3ccc(F)cc3)ccc2O[C@H]1CN(C)Cc1ccccc1	T cruzi growth-1 97 | T cruzi growth-2 110 | T cruzi growth-3 inactive | NIH3T3 tox inactive | 3T3 cytotox 2 inactive
C[C@H](CO)N1C[C@H](C)[C@@H](CN(C)C(=O)c2ccncc2)OCCCC[C@H](C)Oc2ccc(NS(=O)(=O)c3ccc(F)cc3)cc2C1=O	none
Cc1noc(C)c1S(=O)(=O)Nc1ccc2c(c1)C(=O)N([C@@H](C)CO)C[C@@H](C)[C@@H](CN(C)C)OCCCC[C@@H](C)O2	none
Cc1ccc(S(=O)(=O)Nc2ccc3c(c2)C(=O)N([C@H](C)CO)C[C@@H](C)[C@H](CN(C)C(=O)Nc2ccc(F)cc2)OCCCC[C@@H](C)O3)cc1	T cruzi growth-1 98 | T cruzi growth-2 97 | T cruzi growth-3 inactive | NIH3T3 tox inactive | 3T3 cytotox 2 25
CCC(=O)Nc1ccc2c(c1)OC[C@@H](C)N(C(=O)NC(C)C)C[C@@H](C)[C@H](OC)CN(C)C2=O	none (no result: IDH1 mut inh, T cruzi growth-1)
Cc1ccccc1S(=O)(=O)N(C)C[C@@H]1OCc2ccccc2-c2c(n(C)c3ccccc23)C(=O)N([C@@H](C)CO)C[C@H]1C	none (no result: IDH1 mut inh)
COc1ccccc1CNC(=O)C[C@@H]1CC[C@H]2[C@@H](COC[C@@H](O)CN2Cc2ccccc2)O1	none (no result: IDH1 mut inh, T cruzi growth-1)
C[C@H]1CN([C@@H](C)CO)C(=O)Cc2cc(NS(C)(=O)=O)ccc2O[C@@H]1CN(C)Cc1ccc(Cl)c(Cl)c1	none
C[C@@H]1CN([C@@H](C)CO)C(=O)c2cccc(NC(=O)Nc3ccccc3)c2O[C@H]1CN(C)C(=O)Nc1ccc(F)cc1	none (no result: IDH1 mut inh)
C[C@H](CO)N1C[C@H](C)[C@@H](CN(C)C(=O)c2cccc(F)c2)Oc2ncc(C3=CCCCC3)cc2C1=O	none
C[C@H](O)C#Cc1ccc2c(c1)O[C@@H](CN(C)Cc1ccncc1)[C@H](C)CN([C@H](C)CO)S2(=O)=O	T cruzi growth-1 113 | T cruzi growth-2 100 | T cruzi growth-3 inactive | NIH3T3 tox inactive | 3T3 cytotox 2 39
C[C@H](CO)N1C[C@H](C)[C@H](CN(C)S(=O)(=O)c2cccc(F)c2)Oc2ncc(C#Cc3ccccc3)cc2C1=O	none
CCCC(=O)Nc1ccc2c(c1)OC[C@@H](C)N(CCC)C[C@H](C)[C@H](OC)CN(C)C2=O	none
CCCC(=O)Nc1ccc2c(c1)C(=O)N(C)C[C@@H](OC)[C@H](C)CN(Cc1ccccc1F)[C@@H](C)CO2	none
COc1ccc(S(=O)(=O)N(C)C[C@@H]2Oc3cc(C4=CCCC4)ccc3S(=O)(=O)N([C@@H](C)CO)C[C@@H]2C)cc1	T cruzi growth-1 109 | T cruzi growth-2 104 | T cruzi growth-3 inactive | NIH3T3 tox inactive | 3T3 cytotox 2 39
Cc1ccc(S(=O)(=O)Nc2ccc3c(c2)C(=O)N([C@@H](C)CO)C[C@H](C)[C@@H](CN(C)S(=O)(=O)c2ccc(Cl)cc2)O3)cc1	none (no result: T cruzi growth-1)
C[C@H](NC(=O)C[C@H]1CC[C@H](NC(=O)C2CCOCC2)[C@H](CO)O1)c1ccccc1	none
C=CCNC(=O)[C@H]1[C@@H]2C(=O)O[C@@H](c3ccccc3)[C@@H](c3ccccc3)N2[C@@H](c2ccc(OCCO)cc2)[C@]12C(=O)Nc1ccc(C#CCNC(N)=O)cc12	none (no result: GASC1 inh, T cruzi growth-1)
C[C@H]1CN([C@@H](C)CO)C(=O)c2cc(NS(C)(=O)=O)ccc2O[C@@H]1CN(C)S(C)(=O)=O	none
CC(C)NC(=O)N1CCCCN2[C@H](CO)[C@H](c3ccc(C#Cc4ccccc4F)cc3)[C@@H]2C1	T cruzi growth-1 96 (no result: IDH1 mut inh) | T cruzi growth-2 110 | T cruzi growth-3 inactive | NIH3T3 tox 42 | 3T3 cytotox 2 77
Cc1ccc(S(=O)(=O)N(C)C[C@@H]2Oc3cc(C#CC4CCCC4)ccc3S(=O)(=O)N([C@@H](C)CO)C[C@H]2C)cc1	T cruzi growth-1 127 | T cruzi growth-2 101 | T cruzi growth-3 99 | NIH3T3 tox 46 | 3T3 cytotox 2 77
C[C@H]1CN([C@@H](C)CO)C(=O)c2cc(/C=C/c3ccccc3)cnc2O[C@@H]1CN(C)Cc1ccccc1	T cruzi growth-1 106 | T cruzi growth-2 109 | T cruzi growth-3 inactive | NIH3T3 tox inactive | 3T3 cytotox 2 103
COc1ccccc1CNC(=O)C[C@@H]1CC[C@@H]2[C@H](COC[C@H](O)CN2Cc2cccc(-c3ccncc3)c2)O1	T cruzi growth-1 117 (no result: IDH1 mut inh) | T cruzi growth-2 inactive | T cruzi growth-3 inactive | NIH3T3 tox inactive | 3T3 cytotox 2 55
O=C([C@H]1[C@H](CO)[C@H]2Cn3c(cccc3=O)[C@@H]1N2CC1CC1)N1CCc2ccccc2C1	T cruzi growth-1 108.2 (no result: IDH1 mut inh) | T cruzi growth-2 inactive | T cruzi growth-3 inactive | NIH3T3 tox inactive | 3T3 cytotox 2 inactive
CCCNC(=O)N1[C@@H](C#N)[C@@H](c2ccc(C3=CCCCC3)cc2)[C@@H]1CO	none (no result: IDH1 mut inh)

Screening results: PubChem, Broad Institute
